Measured values pooled from the literature.
Compare with care: the assays were run in different laboratories.
ABCG2: Broad substrate specificity ATP-binding cassette transporter ABCG2 (ABCG2, Homo sapiens, UniProt Q9UNQ0)

| SMILES | tested on | assay | system | conditions | measurement | value |
| --- | --- | --- | --- | --- | --- | --- |
| C[C@@H]1Cn2ncc(-c3ccc(C(=O)N4CCCc5ccccc54)cc3)c2CN1C(=O)Cc1ccccc1 | ABCG2 |  | dog, MDCK-MDR1 |  | Papp B→A | 16 ×10⁻⁶ cm/s |
| CCc1cc(-c2noc(-c3cc(OC)nc(C4CCCC4)c3)n2)cc(C)c1OC[C@@H](O)CO |  |  | Wistar rat, plasma | oral, 1 mg/kg, 3 h, single dose | concentration | 62.7 ng/mL |
| CO[C@H](C(=O)N1Cc2c(-c3ccc(C(=O)N4CCCc5ccccc54)cc3)cnn2C[C@H]1C(C)C)c1ccccc1 (single isomer, unassigned) | ABCG2 |  | dog, MDCK-MDR1 |  | Papp B→A | 8.4 ×10⁻⁶ cm/s |
| CCc1cc(C(=O)NC)c2nccc(N3CCc4c(cc(Cn5ccnc5)cc4-c4cn(C)nc4C(F)(F)F)C3=O)c2c1 |  |  | male Sprague-Dawley rat, plasma | intravenous, 3 mg/kg | half-life | 48 min |
| CSc1nc2nnnc(O)c2s1 | K562 | cell growth or viability |  |  | IC50 | > 640 µM |
| O=C(O)CSc1nnc(Br)n1-c1ccc(C2CC2)c2ccccc12 | ABCG2 | transporter uptake, inhibitor | Caco-2 | 100 µM, 2 h | inhibition | 38% |
| C/N=C(/NC)c1ccc(NC(=O)/C=C/c2ccc(/C=C/C(=O)Nc3ccc(/C(=N\C)NC)cc3)cc2)cc1 | K562 | cell growth or viability |  |  | IC50 | 4.31 µM |
| COc1cccc(-c2n[nH]c(SCc3ccccn3)n2)c1OC |  |  | female Sprague-Dawley rat, plasma | intravenous, 1 mg/kg, 8 h, single dose | concentration | 24.7 ng/mL |
| O=C(N/N=C/c1ccc2ccccc2c1)c1ccc(O)c(O)c1 | K562 | cell growth or viability |  |  | IC50 | 28.9 µM |
| CCOC(=O)[C@@]12C[C@@H]1[C@@H](n1ccc3c(NC)nc(C#Cc4ccc(Cl)s4)nc31)[C@H](O)[C@@H]2O |  |  | male Sprague-Dawley rat, plasma | oral, 1 mg/kg, 2 h | concentration | 5.92 ng/mL |
| COc1cc(Nc2ncc(F)c(Nc3ccc4c(n3)NC(=O)C(C)(C)O4)n2)cc(OC)c1OC | ABCG2 | transporter uptake, inhibitor |  | cell membranes | Ki | 0.065 µM |
| CO[C@@H](C(=O)N1Cc2c(-c3ccc(C(=O)N4CCCc5ccccc54)cc3)cnn2C[C@H]1C(C)C)c1cnn(C)c1 (single isomer, unassigned) | ABCG2 |  | dog, MDCK-MDR1 |  | Papp B→A | 33.7 ×10⁻⁶ cm/s |
| COc1ccc2c(=O)n(C)c(-c3ccccc3)nc2c1 |  |  | male Sprague-Dawley rat, lung | oral, 30 mg/kg, 15 min, single dose | concentration | 15.3 ng/g |
| COc1cc(/C=N\NC(=O)c2ccc(Br)cc2)ccc1OC(=O)c1cccs1 | K562 | cell growth or viability |  |  | IC50 | 32.4 µM |
| C/C(O)=C(\C#N)C(=O)Nc1ccc(C(F)(F)F)cc1 | ABCG2 |  | Caco-2 | 1 µM, 2 h, pH 7.4 | efflux ratio | 6.06 |
| CCC1(C)CC(OC(=O)CSc2nnc(N)[nH]2)C2(C)C(C)CCC3(CCC(=O)C32)C(C)C1O (stereo not shown) | K562 | cell growth or viability |  |  | IC50 | 21.3 µM |
| Cc1noc(C)c1Cn1cc(N2C(=O)CN(Cc3cccc(O)c3)C2=O)cn1 |  |  | male Sprague-Dawley rat, plasma | oral, 100 mg/kg, 15 min | concentration | 26.7 ng/mL |
| C[C@H](C(=O)N1Cc2c(-c3ccc(C(=O)N4CCCc5ccccc54)cc3)cnn2C[C@H]1C)c1ccccc1 | ABCG2 |  | dog, MDCK-MDR1 |  | Papp B→A | 8.4 ×10⁻⁶ cm/s |
| Cc1cc(C)cc(NC(=O)CN(C)S(=O)(=O)c2ccc3[nH]c4c(c3c2)CCCC4)c1 | K562 | cell growth or viability |  |  | IC50 | 12.8 µM |
